These results are taken from ChEMBL document CHEMBL1144601, “Synthesis and antiproliferative properties of N3/8-disubstituted 3,8-diazabicyclo[3.2.1]octane analogues of 3,8-bis[2-(3,4,5-trimethoxyphenyl)pyridin-4-yl]methyl-piperazine” (Eur J Med Chem, 2007).

Common to all, as to assay type: functional, cell-based
Test [1] concerns MCF7. Nature of the test: Antiproliferative activity against human MCF7 cells by MTT assay. An outline of the steps: (§1)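 Exponentially growing cells resuspended in growth medium with serial drug dilutions; viability read by MTT after 96 h at 37 °C, with untreated controls allowed at least three rounds of multiplication. IC50 is the concentration cutting proliferation by 50%, mean ± SD of three independent determinations. Haematological lines were grown in RPMI-1640 with 10% FCS and antibiotics. Solid-tumour lines were grown in their own media with 10% FCS.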

Test [2] deals with DU-145. Put plainly: Antiproliferative activity against human DU145 cells by MTT assay. An outline of the steps: as §1
A general note: Tetrazolium dyes change colour on reduction, which living cells bring about.

The subject of test [3] is CCRF-SB. Put plainly: Antiproliferative activity against human CCRF-SB cells by MTT assay. An outline of the steps:
as §1

In test [4] the test system is WIL2-NS. Put plainly: Antiproliferative activity against human WIL-2NS cells by MTT assay. The gist of the method:
as §1

Test [5] relates to MT4. Nature of the test: Antiproliferative activity against human MT4 cells by MTT assay. An outline of the steps: as §1
The nature of test [6]: Antiproliferative activity against human CRL7065 cells by MTT assay. To be noted: CRL-7065. The gist of the method:
as §1

Test [7] deals with SK-MEL-28. Nature of the test: Antiproliferative activity against human SK-MEL-28 cells by MTT assay. An outline of the steps: as §1
In test [8] the test system is SK-MES-1. Put plainly: Antiproliferative activity against human SKMES1 cells by MTT assay. An outline of the steps:
as §1

Test [9] deals with CCRF-CEM. Nature of the test: Antiproliferative activity against human CCRF-CEM cells by MTT assay. An outline of the steps:
as §1

The subject of test [10] is HepG2. Nature of the test: Antiproliferative activity against human HepG2 cells by MTT assay. An outline of the steps:
as §1

Where only a bound is given, the exact number is not on record here.

By IC50 is commonly meant the concentration at which inhibition is half-maximal. As to `CC(=O)Nc1ccc(-c2cc(CN3CC4CCC(C3)N4Cc3ccnc(-c4ccc(NC(C)=O)cc4)c3)ccn2)cc1`, the IC50 in [1] was 43 µM; in test [2] it was 42 µM; in test [3], 25 µM; in [4], 30 µM; in test [5], 18 µM; in test [6], above 100 µM. Further, the IC50 amounted to 20 µM in test [7], 22 µM in test [8], 19 µM in test [9] and 30 µM in test [10].
As for `Oc1cccc(-c2cc(CN3CC4CCC(C3)N4Cc3ccnc(-c4cccc(O)c4)c3)ccn2)c1`, the IC50 is above 100 µM in test [1]; above 100 µM in test [2]; 16 µM in [3]; 28 µM in test [4]; above 100 µM in test [6]; above 100 µM in [7]. The IC50 was above 100 µM in test [8], 14 µM in test [9] and above 100 µM in [10].
Turning to `c1ccc(-c2ccc(CN3CC4CCC(C3)N4Cc3ccc(-c4ccccc4)cc3)cc2)cc1`, the IC50 in test [1] was 84 µM; in [2], 7 µM; in test [3], 6 µM; in [4] it was 11 µM; in test [5], above 100 µM; in test [6], above 100 µM. Moreover, the IC50 in test [7] is 6 µM; in [8], 43 µM; in [9], 7 µM; in [10], 45 µM.
As to `O=C1C2CCC(N2)C(=O)N1Cc1ccccc1`, the IC50 was 86 µM in [1]; 87 µM in test [2]; 88 µM in [3]; above 100 µM in [4]; above 100 µM in [5]; above 100 µM in test [6]. The IC50 in test [7] was 96 µM; in test [8], 81 µM; in test [9], 85 µM; in test [10] it was 92 µM.
As to `COc1cccc(-c2cc(CN3CC4CCC(C3)N4Cc3ccnc(-c4cccc(OC)c4)c3)ccn2)c1`, the IC50 in [1] was 15 µM; in test [2], 9 µM; in [3] it was 12 µM; in test [4] it was 13 µM; in test [6] it was above 100 µM; in test [7] it was 8 µM. In addition, the IC50 turned out to be 8 µM in test [8], 11 µM in test [9] and 15 µM in test [10].
In the case of `c1ccc2c(c1)ccc1c(CN3CC4CCC(C3)N4Cc3cccc4c3ccc3ccccc34)cccc12`, the IC50 in test [1] was 54 µM; in test [2] it was 41 µM; in [3] it was 9 µM; in test [4] it was 6 µM; in test [6] it was 69 µM; in test [7], 30 µM. Further, the IC50 in test [8] is 40 µM; in test [9], 6 µM; in test [10], 50 µM.
As to `O=[N+]([O-])c1cccc(-c2cc(CN3CC4CCC(C3)N4Cc3ccnc(-c4cccc([N+](=O)[O-])c4)c3)ccn2)c1`, the IC50 in test [1] is 68 µM; in [2], 85 µM; in [3] it was 27 µM; in [4], 63 µM; in test [6], above 100 µM; in [7], 31 µM. Further, the values for the IC50 in test [8], in test [9] and in test [10] were 30 µM, 36 µM and 41 µM, respectively.
Regarding `Cc1ccc(-c2cc(CN3CC4CCC(C3)N4Cc3ccnc(-c4ccc(C)cc4)c3)ccn2)cc1`, the IC50 was 7 µM in test [1]; 7 µM in test [2]; 12 µM in test [3]; 26 µM in test [4]; above 100 µM in [6]; 7 µM in test [7]. Also, the IC50 in [8] turned out to be 8 µM; in [9], 8 µM; in test [10] it was 7 µM.
`c1ccc(-c2cc(CN3CC4CCC(C3)N4Cc3ccnc(-c4ccccc4)c3)ccn2)cc1`: the IC50 is 9 µM in [1]; 8 µM in test [2]; 11 µM in test [3]; 15 µM in test [4]; 19 µM in test [5]; above 100 µM in test [6]. Moreover, the IC50 in [7] stood at 8 µM; in test [8] it was 11 µM; in test [9], 8 µM; in test [10], 11 µM.
With `Sc1ncnc2nc[nH]c12` [MERCAPTOPURINE ANHYDROUS], the IC50 in test [1] was 3 µM; in test [2] it was 2 µM; in test [3], 1 µM; in test [4], 3 µM; in test [5], 0.1 µM; in test [6], above 100 µM. The IC50 is 15 µM in test [7], 58 µM in [8], 1 µM in test [9] and 8 µM in [10].
Take `Cc1cccc(-c2cc(CN3CC4CCC(C3)N4Cc3ccnc(-c4cccc(C)c4)c3)ccn2)c1`: the IC50 in test [1] was 24 µM; in test [2] it was 34 µM; in test [3], 18 µM; in test [4], 25 µM; in test [5] it was above 100 µM; in [6], above 100 µM. Moreover, the IC50 amounted to 15 µM in test [7], 18 µM in test [8], 18 µM in test [9] and 41 µM in test [10].
Take `Clc1ccc(-c2cc(CN3CC4CCC(C3)N4Cc3ccnc(-c4ccc(Cl)cc4)c3)ccn2)cc1`: the IC50 in test [1] is 10 µM; in test [2], 9 µM; in test [3], 13 µM; in [4], 29 µM; in test [6], above 100 µM; in test [7], 10 µM. The results for the half-maximal inhibitory concentration (IC50) in test [8], in test [9] and in [10] were 12 µM, 7 µM and 9 µM, respectively.
On to `CC[C@@]1(O)C(=O)OCc2c1cc1n(c2=O)Cc2cc3ccccc3nc2-1` [CAMPTOTHECIN], for which the IC50 in test [1] stood at 0.04 µM; in test [2], 0.01 µM; in [3], 0.003 µM; in test [4], 0.005 µM; in [5], 0.004 µM; in [6], 0.5 µM. For the same compound, the IC50 in test [7] stood at 0.04 µM; in test [8], 0.01 µM; in [9], 0.003 µM; in test [10] it was 0.03 µM.
For the compound `Oc1ccc(-c2cc(CN3CC4CCC(C3)N4Cc3ccnc(-c4ccc(O)cc4)c3)ccn2)cc1`, the half-inhibitory concentration (IC50) in test [1] worked out at 25 µM; in test [2], 15 µM; in test [3], 12 µM; in test [4] it was 18 µM; in test [6] it was 80 µM; in [7], 19 µM. In addition, the IC50 was 23 µM in [8], 15 µM in test [9] and 13 µM in test [10].
For the compound `c1ccc(CN2CC3CCC(C2)N3)cc1`, the IC50 in test [1], in [2], in [3], in [4], in test [5] and in test [6] was above 100 µM throughout. Moreover, the IC50 in [7], in test [8], in test [9] and in [10] was above 100 µM throughout.
For `c1ccc2c(CN3CC4CCC(C3)N4Cc3cccc4ccccc34)cccc2c1`, the IC50 in test [1] was 11 µM; in test [2], 80 µM; in test [3], 7 µM; in test [4] it was 7 µM; in test [6], 20 µM; in test [7] it was 13 µM. Also, the IC50 in test [8] was determined as 17 µM; in test [9], 8 µM; in test [10], 18 µM.
`CC(=O)Nc1cccc(-c2cc(CN3CC4CCC(C3)N4Cc3ccnc(-c4cccc(NC(C)=O)c4)c3)ccn2)c1`: the IC50 in test [1] was 23 µM; in test [2], 24 µM; in test [3] it was 17 µM; in test [4], 25 µM; in test [5], above 100 µM; in test [6] it was above 100 µM. Moreover, the IC50 worked out at 34 µM in test [7], 33 µM in [8], 16 µM in [9] and 43 µM in test [10].
`O=[N+]([O-])c1ccc(-c2cc(CN3CC4CCC(C3)N4Cc3ccnc(-c4ccc([N+](=O)[O-])cc4)c3)ccn2)cc1`: the IC50 in test [1], in [2], in [3], in [4], in [6] and in test [7] was above 100 µM in each case. Further, the results for the IC50 in [8], in test [9] and in test [10] were above 100 µM, 91 µM and above 100 µM, respectively.
As to `COc1ccc(-c2cc(CN3CC4CCC(C3)N4Cc3ccnc(-c4ccc(OC)cc4)c3)ccn2)cc1`, the IC50 in [1] was 6 µM; in [2], 2 µM; in test [3], 5 µM; in test [4] it was 6 µM; in test [5] it was 4 µM; in test [6], above 100 µM. The IC50 is 2 µM in test [7], 3 µM in test [8], 3 µM in test [9] and 3 µM in test [10].
Turning to `c1ccc(CN2CC3CCC(C2)N3Cc2ccccc2)cc1`, the IC50 in test [1] is above 100 µM; in test [2] it was above 100 µM; in [3], 81 µM; in [4], 60 µM; in test [5], above 100 µM; in test [6] it was above 100 µM. Also, the IC50 in test [7] is above 100 µM; in [8], above 100 µM; in [9], 46 µM; in test [10], above 100 µM.
Turning to `c1ccc(-c2cccc(CN3CC4CCC(C3)N4Cc3cccc(-c4ccccc4)c3)c2)cc1`, the IC50 in [1] amounted to 25 µM; in [2], 14 µM; in test [3], 10 µM; in test [4], 12 µM; in test [6] it was 41 µM; in [7], 15 µM. The figures for the IC50 in test [8], in [9] and in test [10] were 10 µM, 12 µM and 38 µM, respectively.
